Experimental data gathered from unrelated publications.
Lines come from different studies, so protocols differ. pIC50: −log10 of the molar value.
ELANE: Neutrophil elastase (ELANE, Homo sapiens, UniProt P08246)
Delta-aminolevulinic acid dehydratase C162A/K59N: Delta-aminolevulinic acid dehydratase (Homo sapiens, UniProt P13716, C162A/K59N)
BACE1: Beta-secretase 1 (BACE1, Homo sapiens, UniProt P56817)
RXFP3: Relaxin-3 receptor 1 (RXFP3, Homo sapiens, UniProt Q9NSD7)

O=C(N/N=C/c1cccn1CCN1CCOCC1)Nc1cc2c(Nc3ccc(F)c(Cl)c3)ncnc2cc1O[C@H]1CCOC1  pIC50 (Epidermal growth factor receptor (EGFR, Homo sapiens, UniProt P00533, L858R/T790M); enzyme activity; inhibitor): 7.78
Cc1cccc(C(=O)Oc2c(Cl)nnc3ccccc23)c1  pIC50 (ELANE; enzyme activity; inhibitor; fluorescence): 5.32
C=C(Cl)C(=O)Nc1cc(Nc2nc(Nc3cnn(C)c3)c3sccc3n2)c(OC)cc1N1CCN(C)CC1  pIC50 (Epidermal growth factor receptor (EGFR, Homo sapiens, UniProt P00533, C797S/L858R/T790M); enzyme activity; inhibitor; ELISA): < 6.00
O=C(O)c1ccccc1Nc1cccc(C(F)(F)F)c1  pIC50 (Delta-aminolevulinic acid dehydratase C162A/K59N; enzyme activity; inhibitor; absorbance; pH 8; with preincubation): 5.60
CCCS(=O)(=O)Nc1ccc(F)c(C(=O)c2c[nH]c3ncc(-c4ccc(CNC(=O)COCC(=O)NCc5ccc(-c6cnc7[nH]cc(C(=O)c8c(F)ccc(NS(=O)(=O)CCC)c8F)c7c6)cc5)cc4)cc23)c1F  pIC50 (Serine/threonine-protein kinase B-raf (BRAF, Homo sapiens, UniProt P15056, Q461A/V600E); enzyme activity; inhibitor; ELISA): ~6.33
Cc1ncsc1-c1ccc(CNC(=O)[C@@H]2C[C@H](O)CN2C(=O)[C@@H](NC(=O)C2(F)CC2)C(C)(C)C)c(OCCOc2ccc(CN3CCN(c4cc(-c5ccccc5O)nnc4N)CC3)cc2)c1  pIC50 (SWI/SNF-related matrix-associated actin-dependent regulator of chromatin subfamily A member 2, bromodomain (SMARCA2, Homo sapiens, UniProt P51531); ligand displacement; TR-FRET): 6.17
O=C(O)C1=CC(=C(c2ccc(O)c(C(=O)O)c2)c2ccc(O)c(C(=O)O)c2)C=CC1=O  pIC50 (DNA polymerase iota (Homo sapiens, UniProt Q9UNA4); enzyme activity; inhibitor): 7.00
Cc1cc2cc(c1)C(=O)N[C@H]([C@H](O)CN(Cc1cccc(C(C)C)c1)C(=O)OC(C)(C)C)CCC/C=C/CCCC2=O  pIC50 (BACE1; enzyme activity; inhibitor): < 5.00
CN1CCN(c2ccc(Nc3ncc4cc(C#N)c(=O)n(C5CCCC5)c4n3)cc2)CC1  pIC50 (Mitogen-activated protein kinase 8 (MAPK8, Homo sapiens, UniProt P45983); enzyme activity; inhibitor): < 5.00
Cc1cccc(-c2noc(-c3ccc(NC(=O)C4CC(=O)N(Cc5cccnc5)C4)cc3)n2)c1 (centres unmarked)  pIC50 (RXFP3; cAMP; antagonist; TR-FRET): 5.39
Nc1ncc(-c2nc(N3CCOCC3)nc(N3C[C@H]4CC[C@@H](C3)O4)n2)c(C(F)F)n1  pIC50 (Serine/threonine-protein kinase mTOR (MTOR, Homo sapiens, UniProt P42345); ligand displacement; TR-FRET): 7.38
Cc1cccc(C(=O)n2ncc(=O)c3cc([N+](=O)[O-])ccc32)c1  pIC50 (ELANE; enzyme activity; inhibitor; fluorescence): 6.59
O=C(Nc1ccc(-c2nc(-c3ccc(F)cc3)no2)cc1)C1CC(=O)N(Cc2cccnc2)C1 (centres unmarked)  pIC50 (RXFP3; cAMP; antagonist; TR-FRET): 5.57
Oc1ccc(-c2nc(-c3ccncc3)c(-c3ccc(F)cc3)[nH]2)cc1  pIC50 (Serine/threonine-protein kinase B-raf (BRAF, Homo sapiens, UniProt P15056); cell-free assay; inhibitor): 5.95
CC(C)=CCCC(C)=CCc1c(O)cc2occ(-c3ccc(O)cc3)c(=O)c2c1O  pIC50 (BACE1; enzyme activity; inhibitor): < 3.70
C[C@]1(C(=O)[C@H](CC2CCCCC2)NC(=O)[C@@H]2COCCCCCC(=O)N3CCC[C@H]3C(=O)N2)CO1  pIC50 (Proteasome Macropain subunit MB1 (PSMB5, Homo sapiens, UniProt P28074); enzyme activity; inhibitor; fluorescence): < 5.00
CC(=O)N[C@H]1CSSC[C@@H](C(=O)N[C@@H](Cc2c[nH]c3ccccc23)C(N)=O)NC(=O)[C@H](Cc2ccccc2)NC(=O)[C@H](CCCNC(=N)N)NC1=O  pIC50 (Melanocortin receptor 3 (MC3R, Homo sapiens, UniProt P41968); ligand displacement; radioligand): 5.92
COc1ccc2c(c1OCc1ccc(OC(F)(F)F)cc1)C[C@@H](C(=O)O)N(c1nc3ccc(F)cc3o1)C2  pIC50 (Type-1 angiotensin II receptor (AGTR1, Homo sapiens, UniProt P30556); ligand displacement): < 5.00
O=C(O)Cc1ccccc1Nc1c(Cl)cccc1Cl  pIC50 (Delta-aminolevulinic acid dehydratase C162A/K59N; enzyme activity; inhibitor; absorbance; pH 8; with preincubation): 5.05
Cc1cc(Nc2cc(CN3CCOCC3)c3nc(C)c(Cc4ccc(Cl)cc4F)n3n2)n[nH]1  pIC50 (Muscle, skeletal receptor tyrosine-protein kinase (MUSK, Homo sapiens, UniProt O15146); enzyme activity; inhibitor; TR-FRET): 6.83
O=C(Nc1ccc(Br)cc1)N1CCC(n2c(=O)[nH]c3c(Br)cccc32)CC1  pIC50 (SMUG1 (Homo sapiens, UniProt Q53HV7); enzyme activity; inhibitor): < 4.00
O=C(Nc1ccn(Cc2ccc(O)cc2C(F)(F)F)n1)c1c(F)cccc1F  pIC50 (Short transient receptor potential channel 6 (TRPC6, Homo sapiens, UniProt Q9Y210); ion current; inhibitor): < 5.00
Cc1ccc(NC(=O)c2ccc(C)c(C(F)(F)F)c2)cc1C#Cc1nn(C2CCC(O)CC2)c2ncnc(N)c12 (centres unmarked)  pIC50 (Ephrin type-B receptor 2 (EPHB2, Homo sapiens, UniProt P29323); enzyme activity; inhibitor; radiometric): 7.48
COc1ccc(S(=O)(=O)ON=C2C=C(C)C(=O)C(C)=C2)cc1  pIC50 (Histone acetyltransferase KAT5 (KAT5, Homo sapiens, UniProt Q92993); enzyme activity; inhibitor; radiometric): < 4.00
CC(C)C[C@H](NC(=O)[C@H](Cc1ccccc1)NC(=O)[C@@H](N)Cc1ccc(O)cc1)C(=O)N[C@@H](Cc1ccccc1)C(=O)N[C@@H](CCCNC(=N)N)C(=O)N1CCC[C@H]1C(=O)N[C@@H](CCCNC(=N)N)C(=O)N[C@@H](CC(N)=O)C(N)=O  pIC50 (Neuromedin-U receptor 2 (Mus musculus, UniProt Q8BZ39); ligand displacement; radioligand; cell membranes): 10.05
NCCCC[C@H](NC(=O)[C@@H]1CCCN1C(=O)[C@@H]1CSSC[C@H](N)C(=O)N[C@@H](Cc2ccc(O)cc2)C(=O)N[C@@H](Cc2ccccc2)C(=O)N[C@@H](CCC(N)=O)C(=O)N[C@@H](CC(N)=O)C(=O)N1)C(=O)NCC(N)=O  pIC50 (Vasopressin V2 receptor (AVPR2, Homo sapiens, UniProt P30518); ligand displacement; radioligand; cell membranes): 7.85
C=CC(=O)Nc1cc(Nc2nccc(-c3cn(C4CC4)c4ccccc34)n2)c(OC)cc1N(C)CCN(C)C  pIC50 (Epidermal growth factor receptor (EGFR, Homo sapiens, UniProt P00533, G719C); enzyme activity; inhibitor; TR-FRET): 7.76
CC(C)(O)C1Cc2c(cc3occ(-c4ccc(O)cc4)c(=O)c3c2O)O1 (centres unmarked)  pIC50 (BACE1; enzyme activity; inhibitor): < 4.05
N#CC(C(=O)c1ccc(Cl)cc1Cl)=C1NC(=O)c2ccc(OCc3ccc4c(c3)OCO4)cc2N1  pIC50 (Cytoplasmic dynein 2 heavy chain 1 (DYNC2H1, Homo sapiens, UniProt Q8NCM8); ATPase activity; inhibitor): 4.96
Oc1c2ccccc2c2c3c(cccc13)N=N2  pIC50 (Non-receptor tyrosine-protein kinase TYK2 (TYK2, Homo sapiens, UniProt P29597); enzyme activity; inhibitor): 6.36
CC(O)C(C)C(=O)N1CCC(NC(=O)Nc2ccc(OC(F)(F)F)c(F)c2)CC1 (centres unmarked)  pIC50 (Bifunctional epoxide hydrolase 2 (Ephx2, Mus musculus, UniProt P34914); enzyme activity; inhibitor): 8.66
CCOC(F)(F)c1nnc2cnc(-c3cnc(OCC(F)(F)F)c(F)c3)cn12  pIC50 (Sodium channel protein type 8 subunit alpha (Rattus norvegicus, UniProt O88420); ion current; inhibitor; patch clamp): 6.74
